Converted amounts (≈) assume the structure as drawn.
Key:
Type in all cases: functional
Shigella = test: Antibacterial activity tested against Shigella enteritidis
In short: (§1)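 MICs (µg/mL) determined by conventional agar dilution against a panel of eight Gram-negative and five Gram-positive reference strains.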

Mus musculus [1] = species on record: Mus musculus; test: Minimum inhibitory concentration against Septicemia caused by Staphylococcus aureus in mice
Enterococcus faecalis [2] = test: Antibacterial activity tested against Streptococcus faecalis LEP Br; in short: as §1
Escherichia coli [3] = test: Antibacterial activity tested against Escherichia coli ATCC 8739; in short: as §1
[4] = Geometric mean of antibacterial activity (Gram -ve bacteria) of the compound
In short: (§2)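 Geometric means calculated from agar-dilution MICs (µg/mL), taken separately across the five Gram-positive and the eight Gram-negative panel strains.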

Staphylococcus aureus [5] = test: Antibacterial activity against Staphylococcus aureus MPR 5; in short: as §1
Mus musculus [6] = test: Efficacy against Septicemia caused by Staphylococcus aureus in mice by Oral administration
In short: (§3)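 S. aureus Smith ATCC19636, overnight brain-heart infusion culture diluted in 5% mucin, given i.p. (0.5 mL) to male and female CD-1 mice (18-22 g). Single s.c. or oral dose within 10 min of infection, drug in DMSO/0.5% methocel or as suspension. 3-5 dose groups of six mice; ED50 with 95% limits by Spearman-Kärber from day-7 survival.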

Escherichia coli [7] = test: Antibacterial activity tested against Escherichia coli ISF 432; in short: as §1
Staphylococcus aureus [8] = test: Antibacterial activity against Staphylococcus aureus ATCC 6538; in short: as §1
Enterococcus faecalis [9] = test: Antibacterial activity tested against Enterococcus faecalis
Bacteria = test: Geometric mean of antibacterial activity (Gram +ve bacteria) of the compound; in short: as §2
[10] = tested on: Staphylococcus epidermidis; test: Antibacterial activity tested against Staphylococcus epidermidis HCF Berset C; in short: as §1
[11] = tested on: Staphylococcus epidermidis; test: Antibacterial activity tested against Staphylococcus epidermidis CPHL A2; in short: as §1
Escherichia coli [12] = test: Inhibitory activity against gyrase supercoiling activity from Escherichia coli
In short: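 Inhibition of DNA gyrase supercoiling activity, by a previously described protocol with slight modifications. IC50 derived by densitometric quantification of the supercoiled DNA peak in an agarose gel.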

Enterobacter cloacae = test: Antibacterial activity tested against Enterobacter cloacae OMNFI 174
Providencia stuartii = test: Antibacterial activity tested against Providencia stuartii CNUR 5; in short: as §1
Klebsiella pneumoniae = test: Antibacterial activity tested against Klebsiella pneumoniae (Klebsiella pneumoniae) ATCC 10031; in short: as §1
Enterococcus faecium [13] = test: Antibacterial activity tested against Enterococcus faecium; Range is 0.06-1 ug/mL
Proteus vulgaris = test: Antibacterial activity tested against Proteus vulgaris CNUR 5; in short: as §1
Pseudomonas aeruginosa = test: Antibacterial activity tested against P. ae (Pseudomonas aeruginosa) ATCC 9027; in short: as §1
Mus musculus [14] = test: Efficacy against Septicemia caused by Staphylococcus aureus in mice by subcutaneous administration; details: sc; in short: as §3
Staphylococcus aureus [15] = test: Antibacterial activity tested against Staphylococcus aureus Methicillin-and Ciprofloxacin resistants; Range is 0.05-1 ug/mL
Streptococcus pneumoniae [16] = test: Antibacterial activity tested against Streptococcus pneumoniae
Staphylococcus aureus [17] = test: Antibacterial activity tested against Staphylococcus aureus; Range is 0.004-0.03 ug/mL
Enterococcus faecium [18] = test: Antibacterial activity tested against Enterococcus faecium; Range is 0.13-2 ug/mL
Enterococcus faecalis [19] = test: Antibacterial activity tested against Enterococcus faecalis; Range is 0.13-0.25 ug/mL
Streptococcus pneumoniae [20] = test: Antibacterial activity tested against Streptococcus pneumoniae; Range is 1-2 ug/mL
Staphylococcus aureus [21] = test: Antibacterial activity tested against Staphylococcus aureus; Range is 0.016-0.13 ug/mL
Staphylococcus aureus [22] = test: Antibacterial activity tested against Staphylococcus aureus Methicillin-and Ciprofloxacin resistants; Range is 1-2 ug/mL
Enterococcus faecium [23] = test: Antibacterial activity tested against Enterococcus faecium; Range is 0.5-2 ug/mL
Enterococcus faecalis [24] = test: Antibacterial activity tested against Enterococcus faecalis; Range is 0.25-0.5 ug/mL
Staphylococcus aureus [25] = test: Antibacterial activity tested against Staphylococcus aureus Methicillin-and Ciprofloxacin resistants; Range is 4-8 ug/mL
Staphylococcus aureus [26] = test: Antibacterial activity tested against Staphylococcus aureus; Range is 0.06-0.13 ug/mL
Staphylococcus aureus [27] = test: Antibacterial activity tested against Staphylococcus aureus Methicillin-and Ciprofloxacin resistants; Range is 2-8 ug/mL
Enterococcus faecium [28] = test: Antibacterial activity tested against Enterococcus faecium

| SMILES | MIC (Shigella) [µg/mL] | MIC (Enterococcus faecalis [2]) [µg/mL] | MIC (Escherichia coli [3]) [µg/mL] | Geometric mean [4] | MIC (Staphylococcus aureus [5]) [µg/mL] | MIC (Escherichia coli [7]) [µg/mL] | MIC (Staphylococcus aureus [8]) [µg/mL] | MIC (Enterococcus faecalis [9]) [µg/mL] | Geometric mean (Bacteria) | MIC [10] [µg/mL] | MIC [11] [µg/mL] | IC50 (Escherichia coli [12]) [µg/mL] | MIC (Enterobacter cloacae) [µg/mL] | MIC (Providencia stuartii) [µg/mL] | MIC (Klebsiella pneumoniae) [µg/mL] | MIC (Proteus vulgaris) [µg/mL] | MIC (Pseudomonas aeruginosa) [µg/mL] | MIC (Streptococcus pneumoniae [20]) [µg/mL] | MIC (Staphylococcus aureus [26]) [µg/mL] | further results |
| --- | --- | --- | --- | --- | --- | --- | --- | --- | --- | --- | --- | --- | --- | --- | --- | --- | --- | --- | --- | --- |
| Cc1c(N2CCc3ccccc3C2)c(N)cc2c(=O)c(C(=O)O)cn(C3CC3)c12 | 0.25 (≈ 0.642 µM) | 0.25 (≈ 0.642 µM) | 0.008 (≈ 0.0205 µM) | 0.105 | 0.008 (≈ 0.0205 µM) | 0.008 (≈ 0.0205 µM) | 0.008 (≈ 0.0205 µM) | 0.06 (≈ 0.154 µM) | 0.024 | 0.03 (≈ 0.077 µM) | 0.016 (≈ 0.0411 µM) | 3.58 (≈ 9.19 µM) | 0.25 (≈ 0.642 µM) | 0.06 (≈ 0.154 µM) | 0.06 (≈ 0.154 µM) | 2 (≈ 5.14 µM) | 0.5 (≈ 1.28 µM) |  |  | MIC (Mus musculus [1]): 0.016 µg/mL (≈ 0.0411 µM); ED50 (Mus musculus [6]): 5 mg/kg; MIC (Enterococcus faecium [13]): 0.06 µg/mL (≈ 0.154 µM); ED50 (Mus musculus [14]): 1.3 mg/kg; MIC (Staphylococcus aureus [15]): 0.05 µg/mL (≈ 0.128 µM); MIC (Streptococcus pneumoniae [16]): 0.13 µg/mL (≈ 0.334 µM); MIC (Staphylococcus aureus [17]): 0.004 µg/mL (≈ 0.0103 µM) |
| Cc1c(N2CCC(C)CC2)c(N)cc2c(=O)c(C(=O)O)cn(C3CC3)c12 | 0.5 (≈ 1.41 µM) | 0.5 (≈ 1.41 µM) | 0.03 (≈ 0.0844 µM) | 0.268 | 0.06 (≈ 0.169 µM) | 0.03 (≈ 0.0844 µM) | 0.06 (≈ 0.169 µM) |  | 0.122 | 0.125 (≈ 0.352 µM) | 0.125 (≈ 0.352 µM) | 5.86 (≈ 16.5 µM) | 0.5 (≈ 1.41 µM) | 0.5 (≈ 1.41 µM) | 0.03 (≈ 0.0844 µM) | 8 (≈ 22.5 µM) | 1 (≈ 2.81 µM) | 1 (≈ 2.81 µM) |  | MIC (Enterococcus faecium [18]): 0.13 µg/mL (≈ 0.366 µM); MIC (Enterococcus faecalis [19]): 0.13 µg/mL (≈ 0.366 µM); MIC (Staphylococcus aureus [21]): 0.016 µg/mL (≈ 0.045 µM); MIC (Staphylococcus aureus [22]): 1 µg/mL (≈ 2.81 µM) |
| Cc1c(N2CCc3ccccc3C2)c(F)cc2c(=O)c(C(=O)O)cn(C3CC3)c12 | 0.25 (≈ 0.637 µM) | 0.25 (≈ 0.637 µM) | 0.06 (≈ 0.153 µM) | 0.451 | 0.03 (≈ 0.0764 µM) | 0.03 (≈ 0.0764 µM) | 0.03 (≈ 0.0764 µM) |  | 0.046 | 0.03 (≈ 0.0764 µM) | 0.03 (≈ 0.0764 µM) | 3.14 (≈ 8 µM) | 4 (≈ 10.2 µM) | 2 (≈ 5.1 µM) | 0.03 (≈ 0.0764 µM) | 4 (≈ 10.2 µM) | 4 (≈ 10.2 µM) |  |  |  |
| Cc1c(N2CCN(C)CC2)c(N)cc2c(=O)c(C(=O)O)cn(C3CC3)c12 | 0.06 (≈ 0.168 µM) | 4 (≈ 11.2 µM) | 0.03 (≈ 0.0842 µM) | 0.205 | 0.5 (≈ 1.4 µM) | 0.03 (≈ 0.0842 µM) | 0.5 (≈ 1.4 µM) |  | 1 | 1 (≈ 2.81 µM) | 1 (≈ 2.81 µM) | 3.78 (≈ 10.6 µM) | 0.125 (≈ 0.351 µM) | 2 (≈ 5.61 µM) | 0.03 (≈ 0.0842 µM) | 4 (≈ 11.2 µM) | 2 (≈ 5.61 µM) |  |  |  |
| Cc1c(N2CCOCC2)c(N)cc2c(=O)c(C(=O)O)cn(C3CC3)c12 | 0.125 (≈ 0.364 µM) | 1 (≈ 2.91 µM) | 0.03 (≈ 0.0874 µM) | 0.189 | 0.125 (≈ 0.364 µM) | 0.03 (≈ 0.0874 µM) | 0.125 (≈ 0.364 µM) |  | 0.218 | 0.125 (≈ 0.364 µM) | 0.25 (≈ 0.728 µM) | 5.64 (≈ 16.4 µM) | 0.125 (≈ 0.364 µM) | 0.5 (≈ 1.46 µM) | 0.03 (≈ 0.0874 µM) | 8 (≈ 23.3 µM) | 1 (≈ 2.91 µM) | 1 (≈ 2.91 µM) | 0.06 (≈ 0.175 µM) | MIC (Enterococcus faecium [23]): 0.5 µg/mL (≈ 1.46 µM); MIC (Enterococcus faecalis [24]): 0.25 µg/mL (≈ 0.728 µM); MIC (Staphylococcus aureus [25]): 4 µg/mL (≈ 11.6 µM) |
| Cc1c(N2CCSCC2)c(N)cc2c(=O)c(C(=O)O)cn(C3CC3)c12 | 0.125 (≈ 0.348 µM) | 0.5 (≈ 1.39 µM) | 0.25 (≈ 0.696 µM) | 0.362 | 0.06 (≈ 0.167 µM) | 0.03 (≈ 0.0835 µM) | 0.06 (≈ 0.167 µM) | 0.5 (≈ 1.39 µM) | 0.123 | 0.125 (≈ 0.348 µM) | 0.125 (≈ 0.348 µM) | 1.42 (≈ 3.95 µM) | 0.25 (≈ 0.696 µM) | 2 (≈ 5.56 µM) | 0.02 (≈ 0.0556 µM) | 32 (≈ 89 µM) | 1 (≈ 2.78 µM) | 1 (≈ 2.78 µM) | 0.06 (≈ 0.167 µM) | MIC (Staphylococcus aureus [27]): 2 µg/mL (≈ 5.56 µM); MIC (Enterococcus faecium [28]): 2 µg/mL (≈ 5.56 µM) |
